# Sampled rows, rich in hits. Any-hit rate of the full collection: about 2.9%.
# Statin myotox sup: suppressors of simvastatin-induced myotoxicity in C2C12 myotubes; ATP luminescence, 48 h; scaled: DMSO 0, geranylgeraniol control 100; rescue of ATP level, % at 7.49 µM; 0.78% of 330,000 active; AID 602340;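 active = mean ATP rescue above about 67%, or every replicate alone reaching that limit, limit read from the data, passing the limit was not always enough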;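 also: myotubes were challenged with 10 µM simvastatin during compound exposure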
# PGC1a acetyl inh: modulators of PGC1a acetylation | 0.17% of 350,000 active | inhibition, % at 15.6 µM | U2OS PGC1a acetylation, AlphaScreen anti-acetyl-lysine; with virally co-expressed GCN5 acetyltransferase | AID 651687;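 active = every replicate shows inhibition of at least 40%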;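 also: 0% = neutral control wells and 100% = positive control wells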
# S100A4 inh HTS: blocks human S100A4 binding to myosin IIA peptide; P26447; S100A4/TAMRA-MyoIIA peptide fluorescence polarization; inhibition, % at 10.7 µM; 0.14% of 360,000 active; AID 652163;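 active = mean inhibition of at least 70% across replicates, with every replicate also reaching that level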
# Target sequence (P26447 whole entry, looked up): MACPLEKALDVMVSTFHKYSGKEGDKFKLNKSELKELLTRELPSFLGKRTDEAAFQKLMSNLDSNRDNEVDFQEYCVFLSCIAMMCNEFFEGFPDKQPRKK
#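 Assay system: human S100A4 monomer with TAMRA-labelled myosin IIA peptide / Buffer or medium: Calcium-containing HEPES buffer, pH 7.2 / Reagent: TAMRA-labelled myosin IIA heavy-chain peptide probe, 5 nM / Compound: one dose per compound / Timing: polarization read 5 min after assay mix addition, stable 5–60 min / Benchmarks: neutral control DMSO, positive control TFP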
# SIRT5 block: sirtuin-5 (human) deacylase inhibition. Q9NXA8. Purified SirT5, succinyl-peptide AMC, trypsin-coupled fluorescence. inhibition, % at 15 µM. 1.1% of 330,000 active; in the data active = inhibition above about 15%
# Target sequence (Q9NXA8 whole entry, looked up): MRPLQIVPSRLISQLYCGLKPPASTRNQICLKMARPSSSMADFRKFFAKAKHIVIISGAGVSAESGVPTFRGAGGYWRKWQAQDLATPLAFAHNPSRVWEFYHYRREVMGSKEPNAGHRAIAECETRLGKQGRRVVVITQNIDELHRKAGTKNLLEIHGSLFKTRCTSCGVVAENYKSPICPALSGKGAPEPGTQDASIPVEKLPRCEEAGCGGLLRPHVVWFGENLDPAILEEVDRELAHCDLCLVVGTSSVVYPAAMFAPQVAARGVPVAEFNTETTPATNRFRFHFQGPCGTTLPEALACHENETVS
# DENV2 CPE: inhibitors of DENV2 cytopathic effect. DENV2-infected cells, cytopathic effect rescue, plate reader. CPE inhibition, % at 9.99 µM. 1.7% of 350,000 active. AID 651640; in the data active = CPE inhibition above about 20%, passing the limit was not always enough; tested in BHK-21 cells;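 also: 0% = median of neutral control wells and 100% = median of positive control wells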
# * hit, by the source's call; x = not tested or not shown; ! = not active in a repeat.
SMILES,Statin myotox sup,PGC1a acetyl inh,S100A4 inh HTS,SIRT5 block,DENV2 CPE
Cn1c(=O)cc2c3c(c(N4CCCCC4)ccc31)C(=O)c1ccccc1-2,x,-21,103*,-4,0
Cc1ccc(NC(=O)CN2CCOCC2)cc1Cl,-2,0,-3,25*,8
C[C@@H]1CN([C@@H](C)CO)C(=O)c2cc(NS(=O)(=O)c3cccs3)ccc2O[C@@H](C)CCCCO[C@H]1CN(C)Cc1ccc(C(F)(F)F)cc1,37,-5,3,15,0
CCc1c(C)sc(NC(=O)c2ccco2)c1C(=O)N1CCOCC1,-1,3,x,x,x
CCOc1ccccc1NC(=O)CN1c2cccc3cccc(c23)S1(=O)=O,12,-1,-6,19*,1
CN(C)Cc1cn(CC[C@H]2CC[C@@H](NC(=O)Nc3ccccc3F)[C@@H](CO)O2)nn1,-4,-10,12,18*,-2
O=C(C[C@@H]1CC[C@H]2[C@@H](COC[C@@H](O)CN2C(=O)c2cc(Cl)cc(Cl)c2)O1)N1CCc2ccccc2C1,19,-5,-30,-2,2
N#C[C@@H]1[C@@H](c2ccc(C3=CCCCC3)cc2)[C@H](CO)N1C(=O)C1CCOCC1,12,-2,-2,-3,4
COC(=O)C[C@@H]1C[C@@H]2c3cc(NC(=O)NC4CCCC4)ccc3O[C@@H]2[C@H](CO)O1,-8,5,-8,-3,0
CC1CCC(CN2C(Nc3ccccc3)=NC[C@@H]2Cc2ccccc2)CC1 (some centres undefined),-7,-18,-5,x,-3
COCCCNC(=O)C[C@H]1C[C@H](C(=O)N(C(C)C)C(C)C)[C@@]2(C)c3[nH]c4cc(CCC(=O)N(C)C)ccc4c3CCN2C1=O,-1,-7,4,-4,37*
C[C@@H]1CN([C@H](C)CO)S(=O)(=O)c2ccc(C3=CCCCC3)cc2O[C@H]1CN(C)C(=O)Cc1ccccc1,-32,30,-46,15*,9
COc1ccc2c3c([nH]c2c1)[C@H](CO)N(C)CC31CN(S(=O)(=O)c2ccc(C)cc2)C1,x,6,-13,x,1
CCCC(=O)Nc1ccc2c(c1)nc(CN1CCN(C(C)=O)CC1)n2C,119*,4,x,x,x
C[C@@H]1CCCCO[C@@H](CN(C)C)[C@@H](C)CN([C@H](C)CO)C(=O)c2cc(NC(=O)CCCN(C)C)ccc2O1,12,-6,x,x,x
C[C@@H]1CN([C@@H](C)CO)C(=O)c2cc(NC(=O)CCN3CCOCC3)ccc2O[C@@H]1CN(C)S(=O)(=O)c1ccc(F)cc1,-12,11,2,-2,4
CC(C)CC#Cc1ccc2c(c1)O[C@H](CN(C)C(=O)CN(C)C)[C@H](C)CN([C@H](C)CO)S2(=O)=O,-6,-5,26,6,0
CCCCCCCCN1C(=O)[C@@H](CC(=O)NCCCOC)C[C@@]2(C(=O)OC)C1=C[C@H](C1CCCC1)O[C@@H]2C,x,x,-1,x,-2
COc1cc2c(cc1OC)C(c1c(Cl)cccc1Cl)NC(=O)C2 (centres undefined),20,x,-2,26*,-2
CSc1nc(N(C)CCO)c2sc3nc(-c4ccco4)c4c(c3c2n1)CCC4,3,x,x,x,x
Cc1ccc(C(=O)OCC(=O)N(C)c2c(N)n(Cc3ccccc3)c(=O)[nH]c2=O)s1,-4,2,3,1,36*
CC(C)C#Cc1ccc2c(c1)O[C@@H](CN(C)CC1CCOCC1)[C@@H](C)CN([C@@H](C)CO)S2(=O)=O,7,6,-7,0,-10
CN1C(=O)c2cc(NC(=O)C3CCCC3)ccc2OC[C@H]2O[C@@H](CC(=O)NCC3CC3)CC[C@@H]21,-1,0,-3,2,32*
COc1ccc(CN2CCC(C(=O)NC(c3ccc4c(c3)OCO4)c3ccccn3)CC2)cc1 (centres undefined),21,6,-7,-2,100*
CC(C)(C)[C@@H]1C=C(C(=O)N2CCN(Cc3ccc4c(c3)OCO4)CC2)O[C@H](OCc2ccc(CO)cc2)C1,x,-7,-4,0,34*!

# Assay outcomes: PubChem, Broad Institute
